Here are results for 8 compounds from paper PMC8583780 (ChemMedChem, 2020).

Usually inhibition stands for how much of the control response was suppressed. A word on the IC50: it is the concentration at which inhibition is half-maximal. Higher therefore signals weaker potency in that assay.

In data set [1] the target is T1, papain (Carica papaya, UniProt P00784).
T1 sequence (P00784 134-345): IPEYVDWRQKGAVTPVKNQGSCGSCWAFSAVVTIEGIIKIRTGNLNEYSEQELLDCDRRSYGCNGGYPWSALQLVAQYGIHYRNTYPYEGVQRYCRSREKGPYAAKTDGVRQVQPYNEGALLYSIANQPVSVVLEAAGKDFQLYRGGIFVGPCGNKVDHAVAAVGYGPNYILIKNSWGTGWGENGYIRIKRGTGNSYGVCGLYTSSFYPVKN
In words: Papain inhibition assay. In kind it is biochemical. To be noted: for Papain % Inhibition at 1 μM: 1 μM compound, three replicates; for inhibition at 1 µM: read-out: Papain % Inhibition at 1 μM.

For data set [2], the target named is T2, human calpain-1 (Homo sapiens, UniProt P07384).
T2 sequence (P07384 1-714): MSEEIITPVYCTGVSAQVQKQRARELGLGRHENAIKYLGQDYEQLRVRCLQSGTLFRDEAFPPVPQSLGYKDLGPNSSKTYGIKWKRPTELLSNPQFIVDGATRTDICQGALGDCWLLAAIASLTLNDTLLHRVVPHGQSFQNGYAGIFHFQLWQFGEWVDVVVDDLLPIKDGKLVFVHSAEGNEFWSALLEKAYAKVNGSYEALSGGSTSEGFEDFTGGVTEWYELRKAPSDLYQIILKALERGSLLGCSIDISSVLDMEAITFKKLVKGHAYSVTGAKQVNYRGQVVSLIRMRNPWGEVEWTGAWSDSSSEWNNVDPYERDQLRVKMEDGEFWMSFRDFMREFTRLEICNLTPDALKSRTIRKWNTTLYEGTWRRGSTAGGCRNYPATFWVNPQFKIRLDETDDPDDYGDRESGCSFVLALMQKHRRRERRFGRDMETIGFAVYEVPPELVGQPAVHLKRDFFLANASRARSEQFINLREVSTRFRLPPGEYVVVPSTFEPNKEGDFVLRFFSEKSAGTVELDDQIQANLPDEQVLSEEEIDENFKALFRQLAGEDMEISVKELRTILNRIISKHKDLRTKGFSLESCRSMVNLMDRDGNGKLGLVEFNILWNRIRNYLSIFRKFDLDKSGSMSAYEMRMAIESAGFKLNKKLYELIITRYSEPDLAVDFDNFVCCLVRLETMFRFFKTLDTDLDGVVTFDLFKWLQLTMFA
T2 sequence (P04632 1-268 partner): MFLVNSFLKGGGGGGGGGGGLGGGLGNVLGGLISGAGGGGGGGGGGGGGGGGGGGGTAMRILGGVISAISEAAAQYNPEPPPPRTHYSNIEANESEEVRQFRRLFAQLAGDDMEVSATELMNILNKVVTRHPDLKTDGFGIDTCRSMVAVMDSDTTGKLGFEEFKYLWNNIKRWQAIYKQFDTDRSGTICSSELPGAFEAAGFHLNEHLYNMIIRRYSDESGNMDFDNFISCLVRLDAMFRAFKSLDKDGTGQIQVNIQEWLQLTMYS
The data set can be described thus: Calpain-1 inhibition assay. Format: biochemical. To be noted: for Calpain-1 % Inhibition at 1 μM: 1 μM compound, three replicates, errors estimated <10%; for inhibition at 1 µM: read-out: Calpain-1 % Inhibition at 1 μM.

The target of data set [3] is T3, human cathepsin K (Homo sapiens, UniProt P43235).
T3 sequence (P43235 115-329): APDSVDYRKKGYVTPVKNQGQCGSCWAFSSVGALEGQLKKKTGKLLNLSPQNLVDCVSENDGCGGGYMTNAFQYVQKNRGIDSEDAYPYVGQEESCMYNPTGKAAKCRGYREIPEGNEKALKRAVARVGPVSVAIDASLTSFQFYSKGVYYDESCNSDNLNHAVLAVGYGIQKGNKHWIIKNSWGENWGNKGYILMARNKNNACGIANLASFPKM
The data set can be described thus: Cathepsin K inhibition assay. Format: biochemical. The settings on record: for CatK % Inhibition at 1 μM: 1 μM compound, three replicates; for inhibition at 1 µM: read-out: CatK % Inhibition at 1 μM.

The target in data set [4] is human cathepsin B (Homo sapiens, UniProt P07858). In words: Cathepsin B inhibition assay. In kind it is biochemical. To be noted: for CatB % Inhibition at 1 μM: 1 μM compound, three replicates; for inhibition at 1 µM: read-out: CatB % Inhibition at 1 μM.
For data set [5] the following is noted: human Phase 1, even at the highest doses; cited from earlier work.
For data set [6] the following is noted: five Phase 1 study arms, including aged subjects; cited from earlier work.
Data set [7] concerns scopolamine-induced cognitive deficit in mice. The data set can be described thus: Step-through passive avoidance. Format: in vivo. The settings on record: scopolamine 1 mg/kg, drug 10 mg/kg i.p. A digest of the protocol:
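Mice receive scopolamine 1 mg/kg in saline by i.p. injection 30 min before training, then test compound (10 mg/kg) or vehicle 20 min before training. During training, entry into the dark compartment delivers an electric shock. The read-out is the latency to enter the dark compartment.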

“Also recorded” adds a separate entry of the source.

With `CCCNC(=O)[C@H]1O[C@@H]1C(=O)N[C@H](C(=O)N1CCC[C@H]1C(=O)O)[C@@H](C)CC` [CA-074], the “Papain % Inhibition at 1 μM” value in data set [1] worked out at 16.8%. In addition, the “Calpain-1 % Inhibition at 1 μM” value in data set [2] was 4.72%. Further, the “CatK % Inhibition at 1 μM” value in data set [3] is given as 70.5%. Besides, the “CatB % Inhibition at 1 μM” value in data set [4] amounted to 100%.
On to `O=C(NC1CC1)C(=O)C(Cc1ccccc1)NC(=O)[C@H]1CCC(=O)N1Cc1ccccc1` (stereo partly shown) [ABT-957, alicapistat], for which, in data set [5], the “Measured CSF concentrations” value is 9 to 21 nM. The Treatment-associated adverse events result in data set [6] is reported as “no treatment-associated adverse events were identified”.
As to `O=C(NCc1ccc(F)cc1)C(=O)[C@@H](Cc1ccccc1)NC(=O)[C@H]1CCC(=O)N1Cc1ccccc1` [Compound 1g, (R)-1-benzyl-N-((R)-4-((4-fluorobenzyl)amino)-3,4-dioxo-1-phenylbutan-2-yl)-5-oxopyrrolidine-2-carboxamide], in data set [2], the “Calpain-1 potency in words” value was “greatly reduced potency” and the inhibition at 1 µM was determined as 31.8%.
On to `CCOC(=O)[C@H]1O[C@@H]1C(=O)N[C@@H](CC(C)C)C(=O)NCCC(C)C` [Compound E-64d], for which the “Memory restoration in STPA, in words” value in data set [7] is “restore memory”.
As to `CC(C)CCNC(=O)[C@H](CC(C)C)NC(=O)[C@H]1O[C@@H]1C(=O)O` [Compound E-64c], the “Papain % Inhibition at 1 μM” value in data set [1] is 97.6%. Further, in data set [2], the “Calpain-1 % Inhibition at 1 μM” value was 86.0%. The “CatK % Inhibition at 1 μM” value in data set [3] was 100%. Besides, the “CatB % Inhibition at 1 μM” value in data set [4] was determined as 99.3%.
On to `CC(C)(F)C[C@H](N[C@@H](c1ccc(-c2ccc(S(C)(=O)=O)cc2)cc1)C(F)(F)F)C(=O)NC1(C#N)CC1` [odanacatib], for which the inhibition at 1 µM was 14.7% in data set [1], 7.1% in data set [2], 99.8% in data set [3] and 57.2% in data set [4].
In the case of `O=C(NCc1ccc(F)cc1)C(=O)[C@H](Cc1ccccc1)NC(=O)[C@H]1CCC(=O)N1Cc1ccccc1` [Compound 1c, (R)-1-benzyl-N-((S)-4-((4-fluorobenzyl)amino)-3,4-dioxo-1-phenylbutan-2-yl)-5-oxopyrrolidine-2-carboxamide], the inhibition at 1 µM was determined as 15.2% in data set [1], 98.1% in data set [2], 13.5% in data set [3] and 11.4% in data set [4]. In data set [2], half-maximal inhibition (IC50) was put at 78 ± 10 nM. Further, the “Memory restoration in STPA, in words” value in data set [7] is listed as “restored cognitive function; also recorded: restored memory”.
Regarding `CCC(NC(=O)[C@H](CC(C)C)NC(=O)OCc1ccccc1)C(=O)C(=O)NCCCN1CCOCC1` (stereo partly shown) [AK-295], the “Papain % Inhibition at 1 μM” value in data set [1] is recorded as 18.7%. For the same compound, the “Calpain-1 % Inhibition at 1 μM” value in data set [2] is recorded as 100%. Further, in data set [3], the “Cathepsin K inhibition in words” value is on record as “potent inhibitor of cathepsin K” and the “CatK % Inhibition at 1 μM” value is 100%. Besides, the “CatB % Inhibition at 1 μM” value in data set [4] is given as 18.0%.
